This note sets out measurements from ChEMBL document CHEMBL3608210, “LC-MS- and (1)H NMR Spectroscopy-Guided Identification of Antifungal Diterpenoids from Sagittaria latifolia” (J Nat Prod, 2015).

≈ marks a conversion by molar mass, not a printed value. Calls of active or inactive are those of the source. The calls are words filed in the database; no cut-off is given here. Some results are limits rather than exact numbers.

The test system of assay [1] is Vero. In words: Cytotoxicity against african green monkey Vero cells assessed as reduction in cell viability incubated for 48 hrs by neutral red based assay. Conditions: Chlorocebus sabaeus. The method in brief:
(§1)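 Vero (African green monkey kidney […]) and LLC-PK1 (pig kidney epithelial) cells were obtained from ATCC. Cytotoxicity was read by neutral red uptake, with doxorubicin as the positive control. IC50 was taken as the concentration giving 50% growth inhibition of the mammalian cells.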

The test system of assay [2] is LLC-PK1. In words: Cytotoxicity against pig LLC-PK1 cells assessed as reduction in cell viability incubated for 48 hrs by neutral red based assay. Conditions: Sus scrofa, LLC-PK1, 48 h. The method in brief: as §1
The subject of assay [3] is Cryptococcus neoformans. Kind of assay: Antifungal activity against Cryptococcus neoformans ATCC 90113 assessed as inhibition of microbial growth incubated for 72 hrs at 30 degC by modified CLSI protocol based method. Type of assay: functional, organism-based. Conditions: ATCC 90113, 72 h. The method in brief:
(§2)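 Strains were obtained from ATCC, and amphotericin B served as the positive control. IC50 was the concentration giving 50% growth inhibition of fungal cells. MIC was the lowest concentration allowing no detectable growth. The highest concentration tested was 20 μg/mL.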

For assay [4], the system named is Cryptococcus bacillisporus. Kind of assay: Antifungal activity against Cryptococcus gattii ATCC 32609 assessed as inhibition of microbial growth incubated for 72 hrs at 30 degC by modified CLSI protocol based method. Type of assay: functional, organism-based. Conditions: ATCC 32609, 72 h. The essentials: as §2
Assay [5] deals with Cryptococcus neoformans. Kind of assay: Antifungal activity against Cryptococcus neoformans ATCC 90113 assessed as inhibition of microbial growth at 20 ug/ml incubated for 72 hrs at 30 degC by modified CLSI protocol based method. Type of assay: functional, organism-based. The method in brief: as §2

As a reminder, the IC50 is the concentration at which inhibition is half-maximal. By MIC is commonly meant the lowest concentration found to suppress growth. As for `C=C[C@@]1(C)CC[C@H]2C(=CC[C@H]3[C@@](C)(CO[C@@H]4O[C@@H](CO)[C@H](O)[C@H]4O)CCC[C@]23C)C1`, the IC50 in assay [1] was 30 µg/mL (≈ 71.3 µM); in assay [2] it was 21.5 µg/mL (≈ 51.1 µM); in assay [3], 3.7 µg/mL; in assay [4] it was 1.8 µg/mL. Further, the MIC in assay [3] is more than 20 µg/mL; in assay [4], 20 µg/mL.

Turning to `C=C[C@@]1(C)CC[C@H]2C(=CC[C@H]3[C@@](C)(CO)CCC[C@]23C)C1`, the IC50 in assay [1] worked out at 37.5 µg/mL (≈ 130 µM); in assay [2], 42.5 µg/mL (≈ 147 µM); in assay [3] it was 9.2 µg/mL; in assay [4], 6.8 µg/mL. In addition, the MIC in assay [3] is more than 20 µg/mL; in assay [4] it was 20 µg/mL.

`COc1cccc2c1C(=O)c1c(O)c3c(c(O)c1C2=O)C[C@@](O)(C(=O)CO)C[C@@H]3O[C@H]1C[C@H](N)[C@H](O)[C@H](C)O1` [DOXORUBICIN]: the IC50 came out at 5.4 µg/mL (≈ 9.94 µM) in assay [1] and 0.4 µg/mL (≈ 0.736 µM) in assay [2].

Regarding `C=C[C@@]1(C)CC[C@H]2C(=CC[C@H]3[C@@](C)(CO[C@@H]4O[C@@H](COC(C)=O)[C@H](O)[C@H]4O)CCC[C@]23C)C1`, the “growth inhibition (GI)” value in assay [5] is “inactive”.

With `C[C@@H]1[C@H](O)[C@@H](C)/C=C/C=C/C=C/C=C/C=C/C=C/C=C/[C@H](O[C@@H]2O[C@H](C)[C@@H](O)[C@H](N)[C@@H]2O)C[C@@H]2O[C@](O)(C[C@@H](O)C[C@@H](O)[C@H](O)CC[C@@H](O)C[C@@H](O)CC(=O)O[C@H]1C)C[C@H](O)[C@H]2C(=O)O` [AMPHOTERICIN B], the MIC in assay [3] worked out at 0.7 µg/mL. In assay [4], the IC50 came out at 0.1 µg/mL and the minimum inhibitory concentration (MIC) stood at 0.3 µg/mL.
